Reference: ChEMBL document CHEMBL2413060, “Synthesis, biological evaluation and molecular docking studies of some pyrimidine derivatives” (2013)
In brackets after ≈: the same amount, converted by molar mass.

Assays:
Type in all cases: functional
Candida albicans [1] = assay: Antifungal activity against Candida albicans ATCC 2091 assessed as diameter of inhibition zone at 1 mg/ml after 48 hrs by cup diffusion method (reference value: 22 mm); conditions: ATCC 2091, 48 h, read-out: DIZ
Shigella flexneri [2] = assay: Antibacterial activity against Shigella flexneri ATCC 15391 assessed as diameter of inhibition zone at 1 mg/ml after 24 hrs by cup diffusion method (reference value: 17 mm); conditions: ATCC 15391, 24 h, read-out: DIZ
Staphylococcus aureus [3] = assay: Antibacterial activity against Staphylococcus aureus ATCC 6538P assessed as diameter of inhibition zone at 1 mg/ml after 24 hrs by cup diffusion method (reference value: 15 mm); conditions: read-out: DIZ
Pseudomonas aeruginosa [4] = assay: Antibacterial activity against Pseudomonas aeruginosa ATCC 9027 assessed as diameter of inhibition zone at 1 mg/ml after 24 hrs by cup diffusion method (reference value: 16 mm); conditions: ATCC 9027, 24 h, read-out: DIZ
Shigella flexneri [5] = assay: Antibacterial activity against Shigella flexneri ATCC 15391 after 24 hrs by two-fold serial dilution method; conditions: ATCC 15391, 24 h
Procedure, shortened: (§1)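 Two-fold serial broth dilution in sterile nutrient broth at 500, 250, 125, 62.5, 31.25, 15.63, 7.82 and 3.91 µg/ml, with dimethylformamide ≤2.5%. Organisms were pre-grown 24 h in broth, and 0.1 ml inoculum was added per 5 ml tube. Tubes were incubated at 37°C, 24 h for bacteria and 48 h for fungi. MIC was taken as the lowest concentration giving no turbidity.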

HOP-92 = assay: Cytotoxicity against human HOP92 cells assessed as growth inhibition at 10 uM; conditions: read-out: GI
Pseudomonas aeruginosa [6] = assay: Antibacterial activity against Pseudomonas aeruginosa ATCC 9027 after 24 hrs by two-fold serial dilution method; conditions: ATCC 9027, 24 h; procedure, shortened: as §1
HOP-62 = assay: Cytotoxicity against human HOP62 cells assessed as growth inhibition at 10 uM; conditions: read-out: GI
Candida albicans [7] = assay: Antifungal activity against Candida albicans ATCC 2091 after 48 hrs by two-fold serial dilution method; conditions: ATCC 2091, 48 h; procedure, shortened: as §1
Candida albicans [8] = assay: Antifungal activity against Candida albicans ATCC 2091 after 48 hrs by two-fold serial dilution method relative to clotrimazole
Staphylococcus aureus [9] = assay: Antibacterial activity against Staphylococcus aureus ATCC 6538P after 24 hrs by two-fold serial dilution method; procedure, shortened: as §1
Pseudomonas aeruginosa [10] = assay: Antibacterial activity against Pseudomonas aeruginosa ATCC 9027 after 24 hrs by two-fold serial dilution method relative to ofloxacin
Shigella flexneri [11] = assay: Antibacterial activity against Shigella flexneri ATCC 15391 after 24 hrs by two-fold serial dilution method relative to ofloxacin
NCI/ADR-RES = assay: Cytotoxicity against human NCI/ADR-RES cells assessed as growth inhibition at 10 uM; conditions: read-out: GI
Procedure, shortened: (§2)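 Single-dose screen on human tumour cell lines. Growth of treated cells is expressed as percent of untreated growth, plotted as a mean graph, and reported as percent growth inhibition.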

HCC 2998 = assay: Cytotoxicity against human HCC2998 cells assessed as growth inhibition at 10 uM; conditions: read-out: GI
SK-MEL-2 = assay: Cytotoxicity against human SK-MEL-2 cells assessed as growth inhibition at 10 uM; conditions: read-out: GI; procedure, shortened: as §2
OVCAR-8 = assay: Cytotoxicity against human OVCAR8 cells assessed as growth inhibition at 10 uM; conditions: read-out: GI; procedure, shortened: as §2
UACC-257 = assay: Cytotoxicity against human UACC257 cells assessed as growth inhibition at 10 uM; conditions: read-out: GI
Procedure, shortened: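 Single-dose screen in a sixty-cell human tumour line panel; percent growth of treated cells relative to untreated was read and reported as percentage growth inhibition, shown as a mean graph. Compounds meeting the threshold inhibition criteria went on to five-dose testing.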

SMILES	zone of inhibition at 1000 µg/mL (Candida albicans [1]) [mm]	zone of inhibition at 1000 µg/mL (Shigella flexneri [2]) [mm]	zone of inhibition at 1000 µg/mL (Staphylococcus aureus [3]) [mm]	zone of inhibition at 1000 µg/mL (Pseudomonas aeruginosa [4]) [mm]	MIC (Shigella flexneri [5]) [µg/mL]	MIC (Pseudomonas aeruginosa [6]) [µg/mL]	further results
N#Cc1c(-c2ccc([N+](=O)[O-])cc2)nc(SCC2CO2)[nH]c1=O (stereo not given)	22	17	15	17			
N#Cc1c(-c2ccccc2)nc(SCC2CO2)[nH]c1=O (stereo not given)	22	22	15	16	125 (≈ 438 µM)		inhibition of growth at 10 µM (HOP-92): 41.5%
N#Cc1c(-c2ccco2)nc(SCC2CO2)nc1N1CCOCC1 (stereo not given)	22	17	15	16			
N#Cc1c(Cl)nc(=S)[nH]c1-c1ccco1	22	17	15	18		62.5 (≈ 263 µM)	inhibition of growth at 10 µM (HOP-62): 49.6%
N#Cc1c(N2CCN(Cc3ccccc3)CC2)nc(=S)[nH]c1-c1ccco1	29	17	18	20		125 (≈ 331 µM)	MIC (Candida albicans [7]): 125 µg/mL (≈ 331 µM); Activity (Candida albicans [8]): 75%; MIC (Staphylococcus aureus [9]): 3.91 µg/mL (≈ 10.4 µM)
N#Cc1c(-c2ccco2)nc(SCC(O)CN2CCOCC2)nc1N1CCOCC1 (stereo not given)	25	17	15	18		125 (≈ 290 µM)	MIC (Candida albicans [7]): 125 µg/mL (≈ 290 µM); Activity (Candida albicans [8]): 60%
CCN(CC)CCSc1nc(-c2ccccc2)c(C#N)c(=O)[nH]1	25	21	18	18	125 (≈ 381 µM)	125 (≈ 381 µM)	Activity (Pseudomonas aeruginosa [10]): 50%; Activity (Shigella flexneri [11]): 60%; MIC (Candida albicans [7]): 125 µg/mL (≈ 381 µM); Activity (Candida albicans [8]): 62%; MIC (Staphylococcus aureus [9]): 3.91 µg/mL (≈ 11.9 µM); inhibition of growth at 10 µM (NCI/ADR-RES): 42%; inhibition of growth at 10 µM (HCC 2998): 107%
N#Cc1c(N2CCOCC2)nc(=S)[nH]c1-c1ccc([N+](=O)[O-])cc1	22	18	15	16			
Cn1c(N2CCCCC2)nc(-c2ccco2)c(C#N)c1=O	22	19	15	16			inhibition of growth at 10 µM (SK-MEL-2): 70.7%
N#Cc1c(Cl)nc(=S)[nH]c1-c1ccccc1	22	22	15	18	125 (≈ 505 µM)	125 (≈ 505 µM)	inhibition of growth at 10 µM (HOP-92): 48.5%; inhibition of growth at 10 µM (HOP-62): 47.4%
Clc1ccccc1C(c1ccccc1)(c1ccccc1)n1ccnc1 [CLOTRIMAZOLE]	40						MIC (Candida albicans [7]): 12.5 µg/mL (≈ 36.2 µM)
Cn1c(N2CCCCC2)nc(-c2ccccc2)c(C#N)c1=O	22	24	15	17	125 (≈ 425 µM)		inhibition of growth at 10 µM (OVCAR-8): 42.4%; inhibition of growth at 10 µM (UACC-257): 71.9%; inhibition of growth at 10 µM (SK-MEL-2): 69.8%
N#Cc1c(N2CCCCC2)nc(=S)[nH]c1-c1ccco1	22	17	18	16			MIC (Staphylococcus aureus [9]): 125 µg/mL (≈ 437 µM)
CC1COc2c(N3CCN(C)CC3)c(F)cc3c(=O)c(C(=O)O)cn1c23 (stereo not given) [OFLOXACIN]		32	43	43	7.81 (≈ 21.6 µM)	1.95 (≈ 5.4 µM)	
COc1ccc(NC(=O)CSc2nc(-c3ccco3)c(C#N)c(=O)[nH]2)cc1	23	20	15	16	125 (≈ 327 µM)		Activity (Shigella flexneri [11]): 60%
N#Cc1c(-c2ccco2)nc(SCC(O)CN2CCOCC2)[nH]c1=O (stereo not given)	22	18	15	16			
